Laboratory results reported in PMC4206749 (Toxicological Research, 2014).

Assays:
[1] = tested on: CHL cells (Chinese hamster lung fibroblast cell line); test: In vitro chromosomal aberration assay; format: cell-based; details: for Gap / Numerical aberrations, PP + ER / Structural aberrations, Chromatid type, ctb / Structural aberrations, Chromatid type, cte / Structural aberrations, Chromosome type, csb / Structural aberrations, Chromosome type, cse / Structural aberrations, Others: 200 cells
[2] = tested on: CHL cells; test: Cytotoxicity assay; format: cell-based, Chinese hamster; details: 7.81 to 1,000 μg/ml, 24 hr treatments
How it was run: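 MTT viability test. Cells were seeded at 1 × 10^4 per well overnight, then exposed 24 hr to test compound; CHL range 7.81 to 1,000 μg/ml. MTT was added at 0.5 mg/ml final for 4 hr at 37℃, followed by DMSO lysis and absorbance at 550 nm. Values are percent of untreated control, with triplicate samples in three independent experiments; IC50 was calculated for CHL.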

[3] = tested on: L5178Y Tk^+/− mouse lymphoma cells; test: Cytotoxicity assay; format: cell-based
[4] = tested on: 2 Gy irradiated Chinese hamster ovary (CHO)-K1 cells; details: 2 Gy irradiated CHO-K1 cells; cited from earlier work
[5] = S9 (−), 24~0 hr continuous, 25 μg/ml
[6] = S9 (−), 24~0 hr continuous, 50 μg/ml

In the case of `Oc1ccc(-c2ccc3cc(O)ccc3c2)c(O)c1` [HS-1793, 4-(6-hydroxy-2-naphthyl)-1,3-benzenediol], the Growth index ([1]; S9 (+), 6~18 hr, 6.25 μg/ml) is reported as 98%, the “Total frequency (+) Gap” value ([1]; S9 (+), 6~18 hr, 6.25 μg/ml) is reported as 1.5% and the “Total frequency (−) Gap” value ([1]; S9 (+), 6~18 hr, 6.25 μg/ml) is reported as 1%. For the same molecule, the Gap ([1]; S9 (+), 6~18 hr, 6.25 μg/ml) was 1, the “Numerical aberrations, PP + ER” value ([1]; S9 (+), 6~18 hr, 6.25 μg/ml) was 0 and the “Structural aberrations, Chromatid type, ctb” value (“Structural aberrations … ctb” below) ([1]; S9 (+), 6~18 hr, 6.25 μg/ml) was 1. The “Structural aberrations, Chromatid type, cte” value (from here on “Structural aberrations … cte”) ([1]; S9 (+), 6~18 hr, 6.25 μg/ml) was 1, the “Structural aberrations, Chromosome type, csb” value (shortened to “Structural aberrations … csb”) ([1]; S9 (+), 6~18 hr, 6.25 μg/ml) was 0 and the “Structural aberrations, Chromosome type, cse” value (“Structural aberrations … cse” for short) ([1]; S9 (+), 6~18 hr, 6.25 μg/ml) was 0. The “Structural aberrations, Others” value ([1]; S9 (+), 6~18 hr, 6.25 μg/ml) was 0, the Growth index ([1]; S9 (+), 6~18 hr, 12.5 μg/ml) was 95% and the “Total frequency (+) Gap” value ([1]; S9 (+), 6~18 hr, 12.5 μg/ml) was 1%. For the same molecule, the “Total frequency (−) Gap” value ([1]; S9 (+), 6~18 hr, 12.5 μg/ml) was 0.5%, the Gap ([1]; S9 (+), 6~18 hr, 12.5 μg/ml) was 1 and the “Numerical aberrations, PP + ER” value ([1]; S9 (+), 6~18 hr, 12.5 μg/ml) was 0. For the same molecule, the “Structural aberrations … ctb” value ([1]; S9 (+), 6~18 hr, 12.5 μg/ml) was 0, the “Structural aberrations … cte” value ([1]; S9 (+), 6~18 hr, 12.5 μg/ml) was 1 and the “Structural aberrations … csb” value ([1]; S9 (+), 6~18 hr, 12.5 μg/ml) was 0. The “Structural aberrations … cse” value ([1]; S9 (+), 6~18 hr, 12.5 μg/ml) was 0, the “Structural aberrations, Others” value ([1]; S9 (+), 6~18 hr, 12.5 μg/ml) was 0 and the Growth index ([1]; S9 (+), 6~18 hr, 25 μg/ml) was 89%. For the same molecule, the “Total frequency (+) Gap” value ([1]; S9 (+), 6~18 hr, 25 μg/ml) was 3.5%, the “Total frequency (−) Gap” value ([1]; S9 (+), 6~18 hr, 25 μg/ml) was 2.5% and the Gap ([1]; S9 (+), 6~18 hr, 25 μg/ml) was 2. For the same molecule, the “Numerical aberrations, PP + ER” value ([1]; S9 (+), 6~18 hr, 25 μg/ml) was 0, the “Structural aberrations … ctb” value ([1]; S9 (+), 6~18 hr, 25 μg/ml) was 2 and the “Structural aberrations … cte” value ([1]; S9 (+), 6~18 hr, 25 μg/ml) was 3. For the same molecule, the “Structural aberrations … csb” value ([1]; S9 (+), 6~18 hr, 25 μg/ml) was 0, the “Structural aberrations … cse” value ([1]; S9 (+), 6~18 hr, 25 μg/ml) was 0 and the “Structural aberrations, Others” value ([1]; S9 (+), 6~18 hr, 25 μg/ml) was 0. For the same molecule, the “Total frequency (+) Gap” value ([1]; S9 (+), 6~18 hr, 50 μg/ml) was 3%, the “Total frequency (−) Gap” value ([1]; S9 (+), 6~18 hr, 50 μg/ml) was 2.5% and the Gap ([1]; S9 (+), 6~18 hr, 50 μg/ml) was 1. For the same molecule, the “Numerical aberrations, PP + ER” value ([1]; S9 (+), 6~18 hr, 50 μg/ml) was 0, the “Structural aberrations … ctb” value ([1]; S9 (+), 6~18 hr, 50 μg/ml) was 3 and the “Structural aberrations … csb” value ([1]; S9 (+), 6~18 hr, 50 μg/ml) was 0. For the same molecule, the “Structural aberrations … cse” value ([1]; S9 (+), 6~18 hr, 50 μg/ml) was 0, the “Structural aberrations, Others” value ([1]; S9 (+), 6~18 hr, 50 μg/ml) was 0 and the Growth index ([1]; S9 (+), 6~18 hr, 100 μg/ml) was 71%. The “Total frequency (+) Gap” value ([1]; S9 (+), 6~18 hr, 100 μg/ml) was 1.5%, the “Total frequency (−) Gap” value ([1]; S9 (+), 6~18 hr, 100 μg/ml) was 0.5% and the Gap ([1]; S9 (+), 6~18 hr, 100 μg/ml) was 2. The “Numerical aberrations, PP + ER” value ([1]; S9 (+), 6~18 hr, 100 μg/ml) was 0, the “Structural aberrations … ctb” value ([1]; S9 (+), 6~18 hr, 100 μg/ml) was 0 and the “Structural aberrations … cte” value ([1]; S9 (+), 6~18 hr, 100 μg/ml) was 1. The “Structural aberrations … csb” value ([1]; S9 (+), 6~18 hr, 100 μg/ml) was 0, the “Structural aberrations … cse” value ([1]; S9 (+), 6~18 hr, 100 μg/ml) was 0 and the “Structural aberrations, Others” value ([1]; S9 (+), 6~18 hr, 100 μg/ml) was 0. For the same molecule, the Growth index ([1]; S9 (−), 6~18 hr, 6.25 μg/ml) was 98%, the “Total frequency (+) Gap” value ([1]; S9 (−), 6~18 hr, 6.25 μg/ml) was 1.5% and the “Total frequency (−) Gap” value ([1]; S9 (−), 6~18 hr, 6.25 μg/ml) was 1%. For the same molecule, the Gap ([1]; S9 (−), 6~18 hr, 6.25 μg/ml) was 1, the “Numerical aberrations, PP + ER” value ([1]; S9 (−), 6~18 hr, 6.25 μg/ml) was 0 and the “Structural aberrations … ctb” value ([1]; S9 (−), 6~18 hr, 6.25 μg/ml) was 0. For the same molecule, the “Structural aberrations … cte” value ([1]; S9 (−), 6~18 hr, 6.25 μg/ml) was 2, the “Structural aberrations … csb” value ([1]; S9 (−), 6~18 hr, 6.25 μg/ml) was 0 and the “Structural aberrations … cse” value ([1]; S9 (−), 6~18 hr, 6.25 μg/ml) was 0. The “Structural aberrations, Others” value ([1]; S9 (−), 6~18 hr, 6.25 μg/ml) was 0, the Growth index ([1]; S9 (−), 6~18 hr, 12.5 μg/ml) was 90% and the “Total frequency (+) Gap” value ([1]; S9 (−), 6~18 hr, 12.5 μg/ml) was 2%. For the same molecule, the “Total frequency (−) Gap” value ([1]; S9 (−), 6~18 hr, 12.5 μg/ml) was 1%, the Gap ([1]; S9 (−), 6~18 hr, 12.5 μg/ml) was 2 and the “Numerical aberrations, PP + ER” value ([1]; S9 (−), 6~18 hr, 12.5 μg/ml) was 0. The “Structural aberrations … ctb” value ([1]; S9 (−), 6~18 hr, 12.5 μg/ml) was 1, the “Structural aberrations … cte” value ([1]; S9 (−), 6~18 hr, 12.5 μg/ml) was 1 and the “Structural aberrations … csb” value ([1]; S9 (−), 6~18 hr, 12.5 μg/ml) was 0. The “Structural aberrations … cse” value ([1]; S9 (−), 6~18 hr, 12.5 μg/ml) was 0, the “Structural aberrations, Others” value ([1]; S9 (−), 6~18 hr, 12.5 μg/ml) was 0 and the Growth index ([1]; S9 (−), 6~18 hr, 25 μg/ml) was 84%. For the same molecule, the “Total frequency (+) Gap” value ([1]; S9 (−), 6~18 hr, 25 μg/ml) was 2%, the “Total frequency (−) Gap” value ([1]; S9 (−), 6~18 hr, 25 μg/ml) was 1% and the Gap ([1]; S9 (−), 6~18 hr, 25 μg/ml) was 2. The “Numerical aberrations, PP + ER” value ([1]; S9 (−), 6~18 hr, 25 μg/ml) was 0, the “Structural aberrations … ctb” value ([1]; S9 (−), 6~18 hr, 25 μg/ml) was 0 and the “Structural aberrations … cte” value ([1]; S9 (−), 6~18 hr, 25 μg/ml) was 1. The “Structural aberrations … csb” value ([1]; S9 (−), 6~18 hr, 25 μg/ml) was 1, the “Structural aberrations … cse” value ([1]; S9 (−), 6~18 hr, 25 μg/ml) was 0 and the “Structural aberrations, Others” value ([1]; S9 (−), 6~18 hr, 25 μg/ml) was 0. The Growth index ([1]; S9 (−), 6~18 hr, 50 μg/ml) was 72%, the “Total frequency (+) Gap” value ([1]; S9 (−), 6~18 hr, 50 μg/ml) was 1.5% and the “Total frequency (−) Gap” value ([1]; S9 (−), 6~18 hr, 50 μg/ml) was 1%. The Gap ([1]; S9 (−), 6~18 hr, 50 μg/ml) was 1, the “Numerical aberrations, PP + ER” value ([1]; S9 (−), 6~18 hr, 50 μg/ml) was 0 and the “Structural aberrations … ctb” value ([1]; S9 (−), 6~18 hr, 50 μg/ml) was 1. For the same molecule, the “Structural aberrations … cte” value ([1]; S9 (−), 6~18 hr, 50 μg/ml) was 1, the “Structural aberrations … csb” value ([1]; S9 (−), 6~18 hr, 50 μg/ml) was 0 and the “Structural aberrations … cse” value ([1]; S9 (−), 6~18 hr, 50 μg/ml) was 0. The “Structural aberrations, Others” value ([1]; S9 (−), 6~18 hr, 50 μg/ml) was 0, the Growth index ([1]; S9 (−), 6~18 hr, 100 μg/ml) was 65% and the “Total frequency (−) Gap” value ([1]; S9 (−), 6~18 hr, 100 μg/ml) was 0.5%. For the same molecule, the Gap ([1]; S9 (−), 6~18 hr, 100 μg/ml) was 2, the “Structural aberrations … ctb” value ([1]; S9 (−), 6~18 hr, 100 μg/ml) was 0 and the “Structural aberrations … csb” value ([1]; S9 (−), 6~18 hr, 100 μg/ml) was 0. The “Structural aberrations … cse” value ([1]; S9 (−), 6~18 hr, 100 μg/ml) was 0, the “Structural aberrations, Others” value ([1]; S9 (−), 6~18 hr, 100 μg/ml) was 0 and the Growth index ([1]; S9 (−), 24~0 hr continuous, 6.25 μg/ml) was 93%. The Growth index ([1]; S9 (−), 24~0 hr continuous, 12.5 μg/ml) was 85%, the Growth index [1, 5] was 79% and the Gap [1, 5] was 1. The “Numerical aberrations, PP + ER” value [1, 5] was 1, the “Structural aberrations … ctb” value [1, 5] was 0 and the “Structural aberrations … cte” value [1, 5] was 1. For the same molecule, the “Structural aberrations … csb” value [1, 5] was 0, the “Structural aberrations … cse” value [1, 5] was 0 and the “Structural aberrations, Others” value [1, 5] was 0. The Growth index [1, 6] was 72%, the “Total frequency (+) Gap” value [1, 6] was 2% and the “Total frequency (−) Gap” value [1, 6] was 1.5%. For the same molecule, the “Structural aberrations … ctb” value [1, 6] was 2, the “Structural aberrations … cte” value [1, 6] was 1 and the “Structural aberrations … csb” value [1, 6] was 0. The “Structural aberrations … cse” value [1, 6] was 0, the “Structural aberrations, Others” value [1, 6] was 0 and the Growth index ([1]; S9 (−), 24~0 hr continuous, 100 μg/ml) was 58%. For the same molecule, the “Incidence of structural or numerical chromosomal aberrations” value ([1]; continuous treatment for 24 hr, 6.25, 12.5, 25, 50 and 100 μg/ml, absence of the S9 mix) was “did not induce a significant increase”, the “Incidence of structural or numerical chromosomal aberrations” value ([1]; short term treatment for 6 hr, 6.25, 12.5, 25, 50 and 100 μg/ml, presence or absence of the S9 mix) was “did not induce a significant increase” and the “Cell viability (MTT)” value [2] was “decreased in dose dependent manner”. For the same molecule, the “Cell viability (MTT)” value ([3]; 62.5 μg/ml for 4 hr) was “no reduction of viable cell numbers > 70%”, the “Cell viability (dose-range study)” value ([3]; 24 hr treatments) was “decreased in dose dependent manner” and the “ROS and cellular DNA damage” value [4] was “significantly decreased”.
